In ChEMBL document CHEMBL4257581, “Discovery of Small Molecule Splicing Modulators of Survival Motor Neuron-2 (SMN2) for the Treatment of Spinal Muscular Atrophy (SMA)” (J Med Chem, 2018):
Blank lines part the entries; values can stand above or below the compound they belong to.

Key:
Mus musculus = species: Mus musculus; assay: Stabilization of SMN2 mRNA in mouse myoblasts assessed as increase in SMN protein level by ELISA relative to DMSO control
[1] = Lipophilicity, log D of the compound at pH 7.4; assay type: physicochemical; conditions: buffer
[2] = Permeability of the compound at 5 uM after 4 hrs by PAMPA; assay type: ADME
[3] = Clearance in Sprague-Dawley rat at 1 mg/kg, iv or 10 mg/kg, po; assay type: ADME, organism-based; conditions: in vivo
[4] = Oral bioavailability in Sprague-Dawley rat at 10 mg/kg; assay type: ADME, organism-based; conditions: in vivo
[5] = AUC in Sprague-Dawley rat at 1 mg/kg, iv or 10 mg/kg, po; assay type: ADME, organism-based; conditions: in vivo
[6] = Drug level in Sprague-Dawley rat brain at 1 mg/kg, iv or 10 mg/kg, po after 7 hrs; assay type: ADME, organism-based; conditions: read-out: Drug uptake
[7] = Dissociation constant, pKa of the compound; assay type: physicochemical
[8] = Intrinsic clearance in rat liver microsomes at 1 uM up to 30 mins in presence of NADPH by LC-MS/MS analysis; assay type: ADME, microsome; conditions: read-out: CLH
[9] = AUC in mouse plasma at 10 mg/kg, po; assay type: ADME, organism-based
Method in brief: (§1)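 Mouse PK: oral arm dosed at 10 mg/kg p.o. alongside a 1 mg/kg i.v. arm. Plasma and brain AUC were taken from the oral arm.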

[10] = AUC in mouse brain at 10 mg/kg, po; assay type: ADME, organism-based; method in brief: as §1
[11] = Clearance in mouse at 1 mg/kg, iv or 10 mg/kg, po; assay type: ADME, organism-based; conditions: in vivo
Method in brief: (§2)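 Mouse PK with dosing at 1 mg/kg i.v. and 10 mg/kg p.o.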

[12] = Half life in mouse at 1 mg/kg, iv or 10 mg/kg, po; assay type: ADME, organism-based; conditions: in vivo; method in brief: as §2
[13] = Oral bioavailability in mouse at 10 mg/kg; assay type: ADME, organism-based; conditions: in vivo; method in brief: as §1
[14] = Solubility of the compound at pH 6.8; assay type: physicochemical; conditions: buffer
[15] = Intrinsic clearance in mouse liver microsomes at 1 uM up to 30 mins in presence of NADPH by LC-MS/MS analysis; assay type: ADME, microsome; conditions: read-out: CLH
[16] = Plasma clearance in C57BL/6 mouse at 1 mg/kg, iv or 5 mg/kg, po; assay type: ADME, organism-based
Method in brief: (§3)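 Mice received single doses of 1 mg/kg i.v. or 5 mg/kg p.o. (n = 2). The vehicle was 10% 0.1 N HCl, 10% PG, 25 (20%) Solutol and 100 mM pH 5 citrate buffer. Plasma was sampled for PK parameters.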

[17] = Oral bioavailability in C57BL/6 mouse at 5 mg/kg; assay type: ADME, organism-based; conditions: in vivo; method in brief: as §3
[18] = AUC (0 to 7 hrs) in C57BL/6 mouse plasma at 1 mg/kg, iv or 5 mg/kg, po; assay type: ADME, organism-based; method in brief: as §3
[19] = Drug level in brain in C57BL/6 mouse brain at 1 mg/kg, iv or 5 mg/kg, po; assay type: ADME, organism-based; conditions: in vivo, read-out: Drug uptake
Homo sapiens = species: Homo sapiens; assay: Stabilization of SMN2 mRNA in human spinal muscular atrophy patient derived fibroblasts by ELISA
[20] = Drug level in mouse brain at 10 mg/kg, po after 7 hrs; assay type: ADME, organism-based; conditions: read-out: Drug uptake
Method in brief: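 Mouse PK at 10 mg/kg p.o. Brain concentration was measured at a single time point, 7 h after the oral dose.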

SMILES: CN(c1ccc(-c2cc3cccnc3cc2O)nn1)C1CC(C)(C)NC(C)(C)C1
fold change (FC) (Mus musculus): 2.9
logD [1]: 3.23
log(permeability) [2]: -4.5
clearance [3]: 35 mL/min/kg
bioavailability [4]: 46%
AUC [5]: 1.17 µM·h
concentration at 7 h [6]: 68 nM

SMILES: CN(c1ccc(-c2ccc(-n3cccn3)cc2O)nn1)C1CC(C)(C)NC(C)(C)C1
fold change (FC) (Mus musculus): 3.1
logD [1]: 3.11
pKa [7]: 10.3

SMILES: CN(c1ccc(-c2ccc(-c3cn[nH]c3)cc2O)nn1)C1CC(C)(C)NC(C)(C)C1
fold change (FC) (Mus musculus): 3.1
logD [1]: 2.92
log(permeability) [2]: -5.4
clearance [3]: 22 mL/min/kg
bioavailability [4]: 53%
AUC [5]: 2.3 µM·h
concentration at 7 h [6]: 58 nM

SMILES: CN(c1ccc(-c2cc3ccccc3s2)nn1)C1CC(C)(C)NC(C)(C)C1
logD [1]: 3.4
microsomal CLint at 1 µM [8]: 40 µL/min/mg
AUC [9]: 4.9 µM·h
AUC [10]: 17.4 µM·h
clearance [11]: 100 mL/min/kg
half-life [12]: 3.2 h
bioavailability [13]: 100%

SMILES: CN(c1ccc(-c2ccc(-n3cc(CO)cn3)cc2O)nn1)C1CC(C)(C)NC(C)(C)C1
logD [1]: 2.16
log(permeability) [2]: -5.5

SMILES: COc1cc(C#N)ccc1-c1ccc(N(C)C2CC(C)(C)NC(C)(C)C2)nn1
fold change (FC) (Mus musculus): 2.3

SMILES: CN(c1ccc(-c2cc3ccccc3cc2O)nn1)C1CC(C)(C)NC(C)(C)C1
fold change (FC) (Mus musculus): 2.4 to 2.5
logD [1]: 4
microsomal CLint at 1 µM [8]: 17 µL/min/mg
AUC [9]: 16.9 µM·h
AUC [10]: 36.7 µM·h
clearance [11]: 56 mL/min/kg
half-life [12]: 3.7 h
bioavailability [13]: 100%

SMILES: CN(c1ccc(-c2ccc(-n3ccc(N)n3)cc2O)nn1)C1CC(C)(C)NC(C)(C)C1
fold change (FC) (Mus musculus): 2.8
logD [1]: 2.52
log(permeability) [2]: -5.2
clearance [3]: 16 mL/min/kg
bioavailability [4]: 4%
AUC [5]: 0.092 µM·h
concentration at 7 h [6]: < 2.4 nM

SMILES: CN(c1ccc(-c2cc3cnccc3cc2O)nn1)C1CC(C)(C)NC(C)(C)C1
fold change (FC) (Mus musculus): 2.6
logD [1]: 3.07
log(permeability) [2]: -4.3
clearance [3]: 57 mL/min/kg
bioavailability [4]: 100%
AUC [5]: 1.35 µM·h
concentration at 7 h [6]: 630 nM

SMILES: CC1(C)CC(Nc2ccc(-c3cc4ccccc4s3)nn2)CC(C)(C)N1
fold change (FC) (Mus musculus): 2.5
logD [1]: 2.67
pKa [7]: 10
solubility [14]: > 1000 µM
microsomal CLint at 1 µM [8]: 22.6 µL/min/mg
microsomal CLint at 1 µM [15]: 23.5 µL/min/mg
clearance [16]: 113 mL/min/kg
bioavailability [17]: 18%
AUC(0-t) [18]: 0.4 µM·h
concentration [19]: < 2.7 nM
fold change (FC) (Homo sapiens): 1.5

SMILES: CN(c1ccc(-c2ccc(C#N)cc2O)nn1)C1CC(C)(C)NC(C)(C)C1
fold change (FC) (Mus musculus): 3.1
logD [1]: 3.2
microsomal CLint at 1 µM [8]: 7 µL/min/mg
AUC [9]: 5.2 µM·h
concentration at 7 h [20]: 2000 nM
clearance [11]: 23 mL/min/kg
half-life [12]: 4.5 h
bioavailability [13]: 37%

Other lines, results leading:

logD [1]: 2.79
pKa [7]: 10.1
SMILES: CC1(C)CC(Oc2ccc(-c3ccc(-n4cccn4)cc3O)nn2)CC(C)(C)N1

logD [1]: 1.2
SMILES: Oc1cc(-c2cn[nH]c2)ccc1-c1ccc(N2CCC3(CCCNC3)C2)nn1 (stereo not drawn)

logD [1]: 0.58
SMILES: Oc1cc(-c2cn[nH]c2)ccc1-c1ccc(N2C[C@H]3CNC[C@H]3C2)nn1

fold change (FC) (Mus musculus): 1.2
logD [1]: 2.59
pKa [7]: 5.89
SMILES: Oc1cc(-n2cccn2)ccc1-c1ccc(OC2CCNCC2(F)F)nn1 (stereo not drawn)

fold change (FC) (Mus musculus): 2.3
SMILES: CC1(C)CC(Nc2ccc(-c3ccc4ccccc4c3)nn2)CC(C)(C)N1

logD [1]: 2.51
log(permeability) [2]: -4.9
clearance [3]: 25 mL/min/kg
bioavailability [4]: 63%
AUC [5]: 3.03 µM·h
concentration at 7 h [6]: 914 nM
SMILES: CC1(C)CC(Oc2ccc(-c3ccc(-c4cn[nH]c4)cc3O)nn2)CC(C)(C)N1 [BRANAPLAM]

fold change (FC) (Mus musculus): 1.1
logD [1]: 4.65
SMILES: CC1(C)CC(Oc2ccc(-c3ccc(-n4cccn4)cc3O)nn2)CC(C)(C)N1CC(F)(F)F

logD [1]: 2.89
log(permeability) [2]: -5.3
SMILES: CC1(C)CC(Cc2ccc(-c3ccc(-c4cn[nH]c4)cc3O)nn2)CC(C)(C)N1

fold change (FC) (Mus musculus): 1
SMILES: CC1(C)CC(Nc2ccc(-c3cccc4ccccc34)nn2)CC(C)(C)N1

logD [1]: 0.69
SMILES: Oc1cc(-n2cccn2)ccc1-c1ccc(OC2CCNCC2)nn1
